# Laboratory results published in ChEMBL document CHEMBL4229380, “Arylureas derived from colchicine: Enhancement of colchicine oncogene downregulation activity” (Eur J Med Chem, 2018).
# What was measured:
# [1] = system: HT-29; assay: Antiproliferative activity against human HT-29 cells after 2 days by MTT assay; format: functional, cell-based; conditions: HT-29, 48 h
# How it was run: (§1)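 Cells (5×10^3 per well) in DMEM with 10% FBS, glucose, glutamine and antibiotics were exposed to serial dilutions (stocks in DMSO) for 2 days at 37 °C, 5% CO2. MTT was added for 3 h, formazan was dissolved in DMSO and absorbance read at 490 nm. Viability was taken as % of untreated cells. IC50 was read graphically from three independent experiments.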
# [2] = system: MCF7; assay: Antiproliferative activity against human MCF7 cells after 2 days by MTT assay; format: functional, cell-based; conditions: MCF7, 48 h; how it was run: as §1
# [3] = system: HeLa; assay: Antiproliferative activity against human HeLa cells after 2 days by MTT assay; format: functional, cell-based; conditions: 48 h; how it was run: as §1
# [4] = system: HEK293; assay: Antiproliferative activity against human HEK293 cells after 2 days by MTT assay; format: cell-based; conditions: HEK293, 48 h; how it was run: as §1
# [5] = system: HT-29; assay: Induction of apoptosis in human HT-29 cells assessed as viable cells at 20 nM after 48 hrs by Annexin V-FITC staining-based flow cytometric analysis (reference value: 82 +/- 1%); format: functional; conditions: HT-29, 48 h, read-out: Activity
# [6] = system: HT-29; assay: Induction of apoptosis in human HT-29 cells assessed as apoptotic cells at 20 nM after 48 hrs by Annexin V-FITC staining-based flow cytometric analysis (reference value: 13 +/- 3%); format: functional
# [7] = system: HT-29; assay: Induction of apoptosis in human HT-29 cells assessed as necrotic cells at 20 nM after 48 hrs by Annexin V-FITC staining-based flow cytometric analysis (reference value: 2 +/- 6%); format: functional
# [8] = system: HT-29; assay: Effect on c-MYC gene expression in human HT-29 cells assessed as c-MYC level at 20 nM after 48 hrs by RT-qPCR analysis; format: functional
# How it was run: (§2)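 HT-29 cells at 70–80% confluence were seeded at 1.5×10^5 per well and left 24 h, then treated 48 h, with DMSO as control. Total RNA was extracted and VEGF-A, c-Myc and hTERT were quantified by TaqMan qPCR, normalized to β-actin and to living cell number. Results are % expression versus control, at least three measurements.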
# [9] = system: HT-29; assay: Effect on hTERT gene expression in human HT-29 cells assessed as hTERT level at 20 nM after 48 hrs by RT-qPCR analysis; format: functional; how it was run: as §2
# [10] = system: HT-29; assay: Effect on VEGF gene expression in human HT-29 cells assessed as VEGF level at 20 nM after 48 hrs by RT-qPCR analysis; format: functional; how it was run: as §2
# [11] = system: HT-29; assay: Effect on c-MYC protein expression in human HT-29 cells assessed as c-MYC level at 20 nM after 48 hrs by ELISA; format: functional
# How it was run: (§3)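 HT-29 cells (1.5×10^5 per well, 24 h pre-culture) were treated 48 h and washed in PBS. They were lysed in Tris pH 7.4 buffer with detergents, phosphatase inhibitors, PMSF and protease inhibitors. Lysates were adjusted to 200 µg/mL protein (Bradford) and total c-Myc or VEGFR-2 was measured by sandwich ELISA kit. Values are % of DMSO control, ≥3 measurements.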
# [12] = system: HT-29; assay: Effect on VEGFR2 protein expression in human HT-29 cells assessed as VEGFR2 level at 20 nM after 48 hrs by ELISA; format: functional; how it was run: as §3
# [13] = system: HT-29; assay: Effect on VEGF protein expression in human HT-29 cells assessed as secreted VEGF level in culture media at 20 nM after 48 hrs by ELISA
# [14] = system: HT-29; assay: Induction of apoptosis in human HT-29 cells assessed as viable cells at 25000 nM after 48 hrs by Annexin V-FITC staining-based flow cytometric analysis (reference value: 82 +/- 1%); format: functional; conditions: HT-29, 48 h, read-out: Activity
# [15] = system: HT-29; assay: Induction of apoptosis in human HT-29 cells assessed as apoptotic cells at 25000 nM after 48 hrs by Annexin V-FITC staining-based flow cytometric analysis (reference value: 13 +/- 3%); format: functional
# [16] = system: HT-29; assay: Induction of apoptosis in human HT-29 cells assessed as necrotic cells at 25000 nM after 48 hrs by Annexin V-FITC staining-based flow cytometric analysis (reference value: 2 +/- 6%); format: functional
# [17] = system: HT-29; assay: Effect on c-MYC gene expression in human HT-29 cells assessed as c-MYC level at 25 uM after 48 hrs by RT-qPCR analysis; format: functional; how it was run: as §2
# [18] = system: HT-29; assay: Effect on hTERT gene expression in human HT-29 cells assessed as hTERT level at 25 uM after 48 hrs by RT-qPCR analysis; format: functional; how it was run: as §2
# [19] = system: HT-29; assay: Effect on VEGF gene expression in human HT-29 cells assessed as VEGF level at 25 uM after 48 hrs by RT-qPCR analysis; format: functional; how it was run: as §2
# [20] = system: HT-29; assay: Effect on c-MYC protein expression in human HT-29 cells assessed as c-MYC level at 25 uM after 48 hrs by ELISA; format: functional; how it was run: as §3
# [21] = system: HT-29; assay: Effect on VEGFR2 protein expression in human HT-29 cells assessed as VEGFR2 level at 25 uM after 48 hrs by ELISA; format: functional; how it was run: as §3
# [22] = system: HT-29; assay: Effect on VEGF protein expression in human HT-29 cells assessed as secreted VEGF level in culture media at 25 uM after 48 hrs by ELISA
# [23] = system: HT-29; assay: Induction of apoptosis in human HT-29 cells assessed as viable cells at 40 nM after 48 hrs by Annexin V-FITC staining-based flow cytometric analysis (reference value: 82 +/- 1%); format: functional; conditions: HT-29, 48 h, read-out: Activity
# [24] = system: HT-29; assay: Induction of apoptosis in human HT-29 cells assessed as apoptotic cells at 40 nM after 48 hrs by Annexin V-FITC staining-based flow cytometric analysis (reference value: 13 +/- 3%); format: functional
# [25] = system: HT-29; assay: Induction of apoptosis in human HT-29 cells assessed as necrotic cells at 40 nM after 48 hrs by Annexin V-FITC staining-based flow cytometric analysis (reference value: 2 +/- 6%); format: functional
# [26] = system: HT-29; assay: Effect on c-MYC gene expression in human HT-29 cells assessed as c-MYC level at 25 nM after 48 hrs by RT-qPCR analysis; format: functional; how it was run: as §2
# [27] = system: HT-29; assay: Effect on hTERT gene expression in human HT-29 cells assessed as hTERT level at 25 nM after 48 hrs by RT-qPCR analysis; format: functional; how it was run: as §2
# [28] = system: HT-29; assay: Effect on VEGF gene expression in human HT-29 cells assessed as VEGF level at 25 nM after 48 hrs by RT-qPCR analysis; format: functional; how it was run: as §2
# [29] = system: HT-29; assay: Effect on c-MYC protein expression in human HT-29 cells assessed as c-MYC level at 25 nM after 48 hrs by ELISA; format: functional; how it was run: as §3
# [30] = system: HT-29; assay: Effect on VEGFR2 protein expression in human HT-29 cells assessed as VEGFR2 level at 25 nM after 48 hrs by ELISA; format: functional; how it was run: as §3
# [31] = system: HT-29; assay: Effect on VEGF protein expression in human HT-29 cells assessed as secreted VEGF level in culture media at 25 nM after 48 hrs by ELISA
smiles,measurement,setting,value
COc1cc2c(c(OC)c1OC)-c1ccc(OC)c(=O)cc1[C@@H](NC(=O)Nc1ccccc1C(F)(F)F)CC2,IC50,[1],15 nM
same,IC50,[2],25 nM
same,IC50,[3],18 nM
same,IC50,[4],19 nM
same,viability at 0.02 µM,[5],96%
same,Activity,[6],4%
same,Activity,[7],1%
same,Activity,[8],107%
same,Activity,[9],107%
same,Activity,[10],101%
same,Activity,[11],99%
same,Activity,[12],100%
same,Activity,[13],82%
CCN(CC)CCNC(=O)c1c(C)[nH]c(/C=C2\C(=O)Nc3ccc(F)cc32)c1C [SUNITINIB],viability at 25 µM,[14],75%
same,Activity,[15],22%
same,Activity,[16],3%
same,Activity,[17],47%
same,Activity,[18],68%
same,Activity,[19],46%
same,Activity,[20],100%
same,Activity,[21],90%
same,Activity,[22],45%
COc1cc2c(c(OC)c1OC)-c1ccc(OC)c(=O)cc1[C@@H](NC(C)=O)CC2 [COLCHICINE],IC50,[1],13 nM
same,IC50,[2],20 nM
same,IC50,[3],14 nM
same,IC50,[4],13 nM
same,viability at 0.04 µM,[23],26%
same,Activity,[24],73%
same,Activity,[25],1%
same,Activity,[26],37%
same,Activity,[27],87%
same,Activity,[28],55%
same,Activity,[29],63%
same,Activity,[30],94%
same,Activity,[31],40%
